Measured values as given in ChEMBL document CHEMBL4390675, “Dopamine D4 Receptor-Selective Compounds Reveal Structure-Activity Relationships that Engender Agonist Efficacy” (J Med Chem, 2019).
Calls of active or inactive are those of the source. No cut-off for these calls is given here.

How the values were obtained:
[1] = target: T1, D(3) dopamine receptor (Homo sapiens, UniProt P35462); experiment: Displacement of [3H]N-methylspiperone from human D3 receptor expressed in HEK293 cell membranes measured after 60 mins by scintillation counting method
Summary of the method: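 HEK293 cells stably expressing human D3R; membranes in EBSS buffer pH 7.4, stored at −80 °C. 20 μg protein/well with 0.4 nM [3H]N-methylspiperone (final), half-log dilutions in 30% DMSO, in triplicate. 60 min at room temperature, then GF/B filtration. Nonspecific binding with 10 μM (+)-butaclamol.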

[2] = target: T2, D(4) dopamine receptor (Homo sapiens, UniProt P21917); experiment: Displacement of [3H]N-methylspiperone from human D4.4 receptor expressed in HEK293 cell membranes measured after 60 mins by scintillation counting method
T2 sequence (P21917 whole entry): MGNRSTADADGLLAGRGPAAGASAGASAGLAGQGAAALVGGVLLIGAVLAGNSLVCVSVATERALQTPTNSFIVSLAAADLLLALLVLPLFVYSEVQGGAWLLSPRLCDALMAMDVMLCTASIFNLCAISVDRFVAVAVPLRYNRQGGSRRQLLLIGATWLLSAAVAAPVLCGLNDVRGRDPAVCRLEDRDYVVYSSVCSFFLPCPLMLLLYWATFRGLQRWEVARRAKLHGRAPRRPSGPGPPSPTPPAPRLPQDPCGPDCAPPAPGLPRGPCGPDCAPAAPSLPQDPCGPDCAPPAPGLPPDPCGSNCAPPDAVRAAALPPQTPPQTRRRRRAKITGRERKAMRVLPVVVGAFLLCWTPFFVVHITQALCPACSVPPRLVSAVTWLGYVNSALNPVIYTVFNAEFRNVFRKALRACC
Summary of the method: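 Frozen HEK293 membranes stably expressing human D4.4R (30 μg/well) in EBSS-bicarbonate buffer, pH 7.4, were incubated with 0.4 nM [3H]N-methylspiperone and half-log compound dilutions (30% DMSO vehicle) for 60 min at room temperature. Nonspecific binding was defined by 10 μM (+)-butaclamol. Samples were filtered on GF/B filters and counted by scintillation.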

[3] = target: T1, D(3) dopamine receptor; experiment: Displacement of [3H](R)-(+)-7-OH-DPAT from human D3 receptor expressed in HEK293 cell membranes measured after 90 mins by scintillation counting method
Summary of the method: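 Fresh HEK293 hD3R membranes (40 μg/well) in 50 mM Tris, 10 mM MgCl2, 1 mM EDTA, pH 7.4 were incubated with 0.5 nM [3H]-(R)-(+)-7-OH-DPAT and half-log compound dilutions in 30% DMSO for 90 min at room temperature. Nonspecific binding was defined with 10 μM (+)-butaclamol. Samples were filtered on PEI-soaked GF/B filters and counted by scintillation.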

[4] = target: T2, D(4) dopamine receptor; experiment: Displacement of [3H](R)-(+)-7-OH-DPAT from human D4.4 receptor expressed in HEK293 cell membranes measured after 90 mins by scintillation counting method
Summary of the method: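 HEK293 cells stably expressing human D4.4R; membranes used fresh in 50 mM Tris, 10 mM MgCl2, 1 mM EDTA, pH 7.4. 60 μg protein/well with 3 nM [3H]-(R)-(+)-7-OH-DPAT (final), half-log dilutions in 30% DMSO, in triplicate. 90 min at room temperature, then GF/B filtration. Nonspecific binding with 10 μM (+)-butaclamol.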

[5] = target: T3, D(2) dopamine receptor (Homo sapiens, UniProt P14416); experiment: Agonist activity at human D2L receptor expressed in CHOK1 cells assessed as inhibition of forskolin-induced cAMP accumulation measured after 30 mins by Eu-cAMP tracer based TR-FRET assay; type: cell-based
Summary of the method: (§1)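 LANCE Ultra TR-FRET cAMP assay in CHO-K1 cells stably expressing human D2R long isoform or D4R. Cells were plated in HBSS/5 mM HEPES/0.2 μM metabisulfite, then immediately given compound plus forskolin (10 μM final) for 30 min at room temperature. Eu-cAMP tracer and ULight-anti-cAMP were added for 2 h in the dark. Values are % of maximal dopamine signal, nonlinear regression of triplicate runs, n = 3–4.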

[6] = target: T3, D(2) dopamine receptor; experiment: Antagonist activity at human D2L receptor expressed in CHOK1 cells assessed as suppression of dopamine-induced inhibition of forskolin-stimulated cAMP accumulation measured after 30 mins by Eu-cAMP tracer based TR-FRET assay relative to dopamine; type: cell-based; conditions: 0.5 h
[7] = target: T2, D(4) dopamine receptor; experiment: Agonist activity at human D4 receptor expressed in CHOK1 cells assessed as inhibition of forskolin-induced cAMP accumulation measured after 30 mins by Eu-cAMP tracer based TR-FRET assay; type: functional, cell-based; summary of the method: as §1
[8] = target: T2, D(4) dopamine receptor; experiment: Antagonist activity at human D4 receptor expressed in CHOK1 cells assessed as suppression of dopamine-induced inhibition of forskolin-stimulated cAMP accumulation measured after 30 mins by Eu-cAMP tracer based TR-FRET assay; type: functional, cell-based
[9] = target: T3, D(2) dopamine receptor; experiment: Agonist activity at human D2L receptor expressed in CHOK1 cells assessed as induction of beta-arrestin recruitment measured after 90 mins by luminescence assay; type: cell-based
Summary of the method: (§2)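 PathHunter enzyme-complementation assay in CHO-K1 cells stably expressing human D2R long isoform, D3R or D4R, seeded overnight in Ham's F12/10% FBS. Compounds were diluted in PBS with 0.2 μM sodium metabisulfite and applied at multiple concentrations for 90 min at 37 °C. Detection reagent was added for 45–60 min at room temperature, then luminescence was read. Values are % of maximal dopamine response, from nonlinear regression of triplicate runs, mean ± SEM, n = 3–4.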

[10] = target: T3, D(2) dopamine receptor; experiment: Antagonist activity at human D2L receptor expressed in CHOK1 cells assessed as inhibition of dopamine-induced beta-arrestin recruitment measured after 90 mins by luminescence assay relative to control; type: cell-based
Summary of the method: (§3)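 Antagonist-mode PathHunter β-arrestin assay in CHO-K1 cells stably expressing human D2R long isoform or D3R, seeded overnight. Compound dilutions in PBS with 0.2 μM metabisulfite were co-incubated with an EC80 dopamine concentration for 90 min at 37 °C. Detection reagent was added for 45–60 min at room temperature, then luminescence was read. Values are % of dopamine EC80 response, from nonlinear regression of triplicate runs, n = 3–4.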

[11] = target: T1, D(3) dopamine receptor; experiment: Agonist activity at human D3 receptor expressed in CHOK1 cells assessed as induction of beta-arrestin recruitment measured after 90 mins by luminescence assay; type: cell-based; summary of the method: as §2
[12] = target: T1, D(3) dopamine receptor; experiment: Antagonist activity at human D3 receptor expressed in CHOK1 cells assessed as inhibition of dopamine-induced beta-arrestin recruitment measured after 90 mins by luminescence assay; type: cell-based; summary of the method: as §3
[13] = target: T2, D(4) dopamine receptor; experiment: Agonist activity at human D4 receptor expressed in CHOK1 cells assessed as induction of beta-arrestin recruitment measured after 90 mins by luminescence assay; type: cell-based; summary of the method: as §2
[14] = target: T2, D(4) dopamine receptor; experiment: Antagonist activity at human D4 receptor expressed in CHOK1 cells assessed as inhibition of dopamine-induced beta-arrestin recruitment measured after 90 mins by luminescence assay; type: cell-based; conditions: read-out: IC50
[15] = target: T4, D(4) dopamine receptor (Homo sapiens) (UniProt P21917); experiment: Agonist activity at human D4 receptor expressed in CHOK1 cells assessed as inhibition of forskolin-induced cAMP accumulation measured after 30 mins by Eu-cAMP tracer based TR-FRET assay relative to dopamine; type: functional, cell-based; summary of the method: as §1
T4 sequence (whole entry): T2 sequence (P21917 whole entry)

[16] = target: T4, D(4) dopamine receptor (Homo sapiens); experiment: Antagonist activity at human D4 receptor expressed in CHOK1 cells assessed as suppression of dopamine-induced inhibition of forskolin-stimulated cAMP accumulation measured after 30 mins by Eu-cAMP tracer based TR-FRET assay relative to dopamine; type: functional, cell-based; design: concentration or dose not given beside the values
[17] = target: T4, D(4) dopamine receptor (Homo sapiens); experiment: Agonist activity at human D4 receptor expressed in CHOK1 cells assessed as induction of beta-arrestin recruitment measured after 90 mins by luminescence assay relative to control; type: cell-based; summary of the method: as §2
[18] = target: T4, D(4) dopamine receptor (Homo sapiens); experiment: Antagonist activity at human D4 receptor expressed in CHOK1 cells assessed as inhibition of dopamine-induced beta-arrestin recruitment measured after 90 mins by luminescence assay relative to control; type: cell-based; design: concentration or dose not given beside the values
[19] = target: D(1A) dopamine receptor (Homo sapiens) (UniProt P21728); experiment: Agonist activity at D1 receptor (unknown origin) stably expressed in CHOK1 cells assessed as induction of beta-arrestin recruitment measured after 90 mins by luminescence assay; type: cell-based
[20] = target: D(1B) dopamine receptor (Homo sapiens) (UniProt P21918); experiment: Agonist activity at D5 receptor (unknown origin) stably expressed in CHOK1 cells assessed as induction of beta-arrestin recruitment measured after 90 mins by luminescence assay; type: cell-based
[21] = target: D(1A) dopamine receptor (Homo sapiens) (UniProt P21728); experiment: Antagonist activity at D1 receptor (unknown origin) stably expressed in CHOK1 cells assessed as inhibition of dopamine-induced beta-arrestin recruitment measured after 90 mins by luminescence assay; type: cell-based
[22] = target: D(1B) dopamine receptor (Homo sapiens) (UniProt P21918); experiment: Antagonist activity at D5 receptor (unknown origin) stably expressed in CHOK1 cells assessed as inhibition of dopamine-induced beta-arrestin recruitment measured after 90 mins by luminescence assay; type: cell-based

D(1B) dopamine receptor (Homo sapiens), sequence (P21918 whole entry): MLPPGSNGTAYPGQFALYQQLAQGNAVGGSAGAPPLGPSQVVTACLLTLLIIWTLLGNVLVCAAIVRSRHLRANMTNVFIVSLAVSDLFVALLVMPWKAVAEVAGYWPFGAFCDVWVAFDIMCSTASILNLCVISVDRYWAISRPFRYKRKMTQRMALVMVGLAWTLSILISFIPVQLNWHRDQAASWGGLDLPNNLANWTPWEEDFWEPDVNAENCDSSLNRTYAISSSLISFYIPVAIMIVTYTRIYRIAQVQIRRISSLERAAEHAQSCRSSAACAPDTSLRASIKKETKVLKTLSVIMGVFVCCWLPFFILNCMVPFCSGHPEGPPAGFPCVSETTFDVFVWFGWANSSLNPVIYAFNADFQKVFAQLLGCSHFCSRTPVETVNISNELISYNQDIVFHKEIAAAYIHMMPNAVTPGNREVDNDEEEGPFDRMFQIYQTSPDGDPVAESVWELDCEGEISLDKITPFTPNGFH
T3 sequence (P14416 whole entry, canonical isoform): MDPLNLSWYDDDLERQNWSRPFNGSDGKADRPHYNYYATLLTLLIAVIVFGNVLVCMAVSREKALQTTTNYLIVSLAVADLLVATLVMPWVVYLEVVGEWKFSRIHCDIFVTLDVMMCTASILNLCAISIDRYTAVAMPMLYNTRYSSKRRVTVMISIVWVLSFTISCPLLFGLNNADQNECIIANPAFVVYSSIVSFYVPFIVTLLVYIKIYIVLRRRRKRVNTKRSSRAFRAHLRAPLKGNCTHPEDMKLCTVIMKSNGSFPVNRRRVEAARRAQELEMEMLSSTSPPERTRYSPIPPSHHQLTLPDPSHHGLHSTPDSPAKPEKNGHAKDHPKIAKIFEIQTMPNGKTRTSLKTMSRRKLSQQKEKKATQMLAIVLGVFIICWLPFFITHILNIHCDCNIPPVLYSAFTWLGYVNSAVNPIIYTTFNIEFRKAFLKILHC
T1 sequence (P35462 whole entry): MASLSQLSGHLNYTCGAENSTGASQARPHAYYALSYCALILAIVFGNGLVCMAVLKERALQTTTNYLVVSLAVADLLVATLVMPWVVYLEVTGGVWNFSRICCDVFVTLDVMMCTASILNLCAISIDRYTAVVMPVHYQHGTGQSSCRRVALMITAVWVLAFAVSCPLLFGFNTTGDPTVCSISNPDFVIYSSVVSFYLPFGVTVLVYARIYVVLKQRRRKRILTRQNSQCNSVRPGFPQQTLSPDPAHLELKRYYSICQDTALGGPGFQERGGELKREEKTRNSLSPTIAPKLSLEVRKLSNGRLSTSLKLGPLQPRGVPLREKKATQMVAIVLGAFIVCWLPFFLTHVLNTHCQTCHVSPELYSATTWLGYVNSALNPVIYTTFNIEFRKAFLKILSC
D(1A) dopamine receptor (Homo sapiens), sequence (P21728 whole entry): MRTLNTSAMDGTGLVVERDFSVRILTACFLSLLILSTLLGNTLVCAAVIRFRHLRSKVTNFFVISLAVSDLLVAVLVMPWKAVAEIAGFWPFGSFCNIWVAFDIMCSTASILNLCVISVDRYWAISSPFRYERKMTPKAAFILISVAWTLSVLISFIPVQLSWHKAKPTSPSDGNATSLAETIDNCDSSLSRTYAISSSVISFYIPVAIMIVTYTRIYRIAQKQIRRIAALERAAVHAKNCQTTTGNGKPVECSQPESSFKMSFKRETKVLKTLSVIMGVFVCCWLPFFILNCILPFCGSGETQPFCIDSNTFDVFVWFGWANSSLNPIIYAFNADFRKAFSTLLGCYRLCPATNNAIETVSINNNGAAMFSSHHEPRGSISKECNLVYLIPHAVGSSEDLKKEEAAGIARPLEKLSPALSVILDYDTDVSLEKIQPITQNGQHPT

SMILES	Ki [1]	Ki [2]	Ki [3]	Ki [4]	EC50 [5]	inhibition (INH) [6]	EC50 [7]	IC50 [8]	EC50 [9]	INH [10]	EC50 [11]	IC50 [12]	EC50 [13]	IC50 [14]	Emax [15]	EC50 ([7]; read-out: EC50)	inhibition [16]	IC50 ([12]; read-out: IC50)	Emax [17]	EC50 ([13]; read-out: EC50)	further results
Cc1ccc(C2CCN(CC(=O)Nc3cccc(C)c3)CC2)nc1	> 50000 nM	41.7 nM	> 10000 nM	6.87 nM	Not Active	100%	Not Active	453 nM	Not Active	100%	Not Active	Not Active	Not Active	394 nM							
Cc1ccc(C2CCN(CC(=O)Nc3cccc(C)c3)CC2)cc1	3680 nM	110 nM			Not Active	100%	Not Active	3060 nM	Not Active	100%	Not Active	Not Active	Not Active	7350 nM							
CCc1cccc(NC(=O)CN2CCN(c3ccc(Cl)cn3)CC2)c1	> 50000 nM	172 nM			Not Active	100%	Not Active	7060 nM	Not Active	100%	Not Active	Not Active	Not Active	10400 nM							
Cc1cccc(NC(=O)CN2CCN(c3ccc(Cl)cn3)CC2)c1	> 50000 nM	95 nM	> 10000 nM	12.5 nM	Not Active	98.3%	Not Active	4700 nM	Not Active	100%	Not Active	Not Active	Not Active	7780 nM							
Cc1cccc(NC(=O)CN2CCC(c3ccccn3)CC2)c1	1680 nM	54.2 nM	167 nM	3.95 nM	Not Active			68.4 nM	Not Active	94.8%				191 nM	61.9%	2.7 nM	53.8%	> 100000 nM	22.5%	473 nM	EC50 ([11]; read-out: EC50): > 100000 nM; inhibition [18]: 81.7%; Activity [19]: inactive; Activity [20]: inactive; inhibition [21]: inactive; inhibition [22]: inactive
Cc1cccc(NC(=O)CCN2CCN(c3ncccn3)CC2)c1	4530 nM	526 nM	9350 nM	33 nM	Not Active			2120 nM	Not Active	94.6%	Not Active		Not Active	430 nM		568 nM		> 50000 nM			Activity [19]: inactive; Activity [20]: inactive; inhibition [21]: inactive; inhibition [22]: inactive
Cc1cccc(NC(=O)CN2CCC(c3ccc(Cl)cc3)CC2)c1	26300 nM				Not Active	97.5%	Not Active		Not Active	100%	Not Active	Not Active	Not Active								
Cc1cccc(NC(=O)CN2CCN(c3cccc4ccccc34)CC2)c1	11500 nM	28.4 nM	1250 nM	1.65 nM	Not Active	100%		2520 nM	Not Active	100%	Not Active	Not Active		4250 nM	27.8%	108 nM	73.8%		16.4%	9210 nM	inhibition [18]: 96.7%
CCc1cccc(NC(=O)CN2CCC(c3ccccn3)CC2)c1	496 nM	82.3 nM			Not Active	96.6%		1910 nM	Not Active	100%	Not Active	Not Active	Not Active	2620 nM		539 nM					
Cc1cccc(NC(=O)CN2CCC(c3ccccc3)CC2)c1	433 nM	25.8 nM	777 nM	1.4 nM	Not Active	100%		2 nM	Not Active	99.7%	Not Active			135 nM	32.9%	15.4 nM	46.7%	> 50000 nM	14%	242 nM	inhibition [18]: 93.3%; Activity [19]: inactive; Activity [20]: inactive; inhibition [21]: inactive; inhibition [22]: inactive
